Experimental data from ChEMBL document CHEMBL5678810.
Calls of active or inactive are those of the source. The rule behind the calls is not given here.

Assays:
[1] = target: Aurora kinase C (Homo sapiens) (UniProt Q9UQB9); assay: Inhibition of T7 bacteriophage fused human AURKC at 10 uM by KINOMEscan analysis relative to control
[2] = tested on: Serine/threonine-protein kinase B-raf (Homo sapiens), P15056 [V600E]; assay: Inhibition of T7 bacteriophage fused human BRAF V600E mutant at 10 uM by KINOMEscan analysis relative to control
[3] = target: Cyclin-dependent kinase-like 2 (Homo sapiens) (UniProt Q92772); assay: Inhibition of T7 bacteriophage fused human CDKL2 at 10 uM by KINOMEscan analysis relative to control
[4] = target: Casein kinase I isoform alpha-like (Homo sapiens) (UniProt Q8N752); assay: Inhibition of T7 bacteriophage fused human CSNK1A1L at 10 uM by KINOMEscan analysis relative to control
[5] = target: Casein kinase I isoform epsilon (Homo sapiens) (UniProt P49674); assay: Inhibition of T7 bacteriophage fused human CSNK1E at 10 uM by KINOMEscan analysis relative to control
[6] = tested on: Epidermal growth factor receptor (Homo sapiens), P00533 [G719S]; assay: Inhibition of T7 bacteriophage fused human EGFR G719S mutant at 10 uM by KINOMEscan analysis relative to control
[7] = tested on: Receptor-type tyrosine-protein kinase FLT3 (Homo sapiens), P36888 [UNDEFINED MUTATION]; assay: Inhibition of T7 bacteriophage fused human FLT3 ITD mutant at 10 uM by KINOMEscan analysis relative to control
[8] = target: Glycogen synthase kinase-3 alpha (Homo sapiens) (UniProt P49840); assay: Inhibition of T7 bacteriophage fused human GSK3A at 10 uM by KINOMEscan analysis relative to control
[9] = target: Tyrosine-protein kinase Mer (Homo sapiens) (UniProt Q12866); assay: Inhibition of T7 bacteriophage fused human MERTK at 10 uM by KINOMEscan analysis relative to control
[10] = target: Hepatocyte growth factor receptor (Homo sapiens) (UniProt P08581); assay: Inhibition of T7 bacteriophage fused human MET at 10 uM by KINOMEscan analysis relative to control
[11] = target: Cyclin-dependent kinase 18 (Homo sapiens) (UniProt Q07002); assay: Inhibition of T7 bacteriophage fused human PCTK3 at 10 uM by KINOMEscan analysis relative to control
[12] = target: 3-phosphoinositide-dependent protein kinase 1 (Homo sapiens) (UniProt O15530); assay: Inhibition of T7 bacteriophage fused human PDPK1 at 10 uM by KINOMEscan analysis relative to control
[13] = tested on: Phosphatidylinositol 4,5-bisphosphate 3-kinase catalytic subunit alpha isoform (Homo sapiens), P42336 [E542K]; assay: Inhibition of T7 bacteriophage fused human PIK3CA E542K mutant at 10 uM by KINOMEscan analysis relative to control
[14] = tested on: Phosphatidylinositol 4,5-bisphosphate 3-kinase catalytic subunit alpha isoform (Homo sapiens), P42336 [E545K]; assay: Inhibition of T7 bacteriophage fused human PIK3CA E545K mutant at 10 uM by KINOMEscan analysis relative to control
[15] = target: Serine/threonine-protein kinase pim-3 (Homo sapiens) (UniProt Q86V86); assay: Inhibition of T7 bacteriophage fused human PIM3 at 10 uM by KINOMEscan analysis relative to control
[16] = target: Interferon-induced, double-stranded RNA-activated protein kinase (Homo sapiens) (UniProt P19525); assay: Inhibition of T7 bacteriophage fused human PRKR at 10 uM by KINOMEscan analysis relative to control
[17] = target: Serine/threonine-protein kinase PRP4 homolog (Homo sapiens) (UniProt Q13523); assay: Inhibition of T7 bacteriophage fused human PRP4 at 10 uM by KINOMEscan analysis relative to control
[18] = target: Rho-associated protein kinase 1 (Homo sapiens) (UniProt Q13464); assay: Inhibition of T7 bacteriophage fused human ROCK1 at 10 uM by KINOMEscan analysis relative to control
[19] = target: Proto-oncogene tyrosine-protein kinase ROS (Homo sapiens) (UniProt P08922); assay: Inhibition of T7 bacteriophage fused human ROS1 at 10 uM by KINOMEscan analysis relative to control
[20] = target: Leukocyte tyrosine kinase receptor (Homo sapiens) (UniProt P29376); assay: Inhibition of T7 bacteriophage fused human LTK at 10 uM by KINOMEscan analysis relative to control; values are per cent of control
[21] = target: Ephrin type-A receptor 5 (Homo sapiens) (UniProt P54756); assay: Inhibition of T7 bacteriophage fused human EPHA5 at 10 uM by KINOMEscan analysis relative to control; values are per cent of control
[22] = target: Ephrin type-A receptor 8 (Homo sapiens) (UniProt P29322); assay: Inhibition of T7 bacteriophage fused human EPHA8 at 10 uM by KINOMEscan analysis relative to control; values are per cent of control
[23] = target: MAP/microtubule affinity-regulating kinase 4 (Homo sapiens) (UniProt Q96L34); assay: Inhibition of T7 bacteriophage fused human MARK4 at 10 uM by KINOMEscan analysis relative to control; values are per cent of control
[24] = target: Myosin-IIIa (Homo sapiens) (UniProt Q8NEV4); assay: Inhibition of T7 bacteriophage fused human MYO3A at 10 uM by KINOMEscan analysis relative to control; values are per cent of control
[25] = target: Serine/threonine-protein kinase DCLK3 (Homo sapiens) (UniProt Q9C098); assay: Inhibition of T7 bacteriophage fused human DCAMKL3 at 10 uM by KINOMEscan analysis relative to control; values are per cent of control
[26] = target: MAP kinase-activated protein kinase 5 (Homo sapiens) (UniProt Q8IW41); assay: Inhibition of T7 bacteriophage fused human MAPKAPK5 at 10 uM by KINOMEscan analysis relative to control; values are per cent of control
[27] = target: Mitogen-activated protein kinase 14 (Homo sapiens) (UniProt Q16539); assay: Inhibition of T7 bacteriophage fused human p38-alpha at 10 uM by KINOMEscan analysis relative to control; values are per cent of control
[28] = tested on: Leucine-rich repeat serine/threonine-protein kinase 2 (Homo sapiens), Q5S007 [A2016T]; assay: Inhibition of drug-resistant GFP-tagged LRRK2 A2016T mutant phosphorylation at Ser935 residue (unknown origin) transfected in HEK293 cells upto 3 uM incubated for 90 mins by immunoblot analysis; assay type: cell-based
Outline: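 HEK293 cells stably expressing GFP-LRRK2 variants, grown in DMEM with 10% FBS, 2 mM glutamine and penicillin/streptomycin. Compound added from DMSO stock (final DMSO ≤1%) at increasing concentrations for 90 min, DMSO control. Cells were PBS-washed and lysed in Triton X-100 lysis buffer. Lysates were run on 8% SDS-PAGE and immunoblotted with rabbit monoclonals against pSer910, pSer935 and total LRRK2.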

Sequence of Serine/threonine-protein kinase DCLK3 (Homo sapiens) (Q9C098 whole entry, the tested form may be a part): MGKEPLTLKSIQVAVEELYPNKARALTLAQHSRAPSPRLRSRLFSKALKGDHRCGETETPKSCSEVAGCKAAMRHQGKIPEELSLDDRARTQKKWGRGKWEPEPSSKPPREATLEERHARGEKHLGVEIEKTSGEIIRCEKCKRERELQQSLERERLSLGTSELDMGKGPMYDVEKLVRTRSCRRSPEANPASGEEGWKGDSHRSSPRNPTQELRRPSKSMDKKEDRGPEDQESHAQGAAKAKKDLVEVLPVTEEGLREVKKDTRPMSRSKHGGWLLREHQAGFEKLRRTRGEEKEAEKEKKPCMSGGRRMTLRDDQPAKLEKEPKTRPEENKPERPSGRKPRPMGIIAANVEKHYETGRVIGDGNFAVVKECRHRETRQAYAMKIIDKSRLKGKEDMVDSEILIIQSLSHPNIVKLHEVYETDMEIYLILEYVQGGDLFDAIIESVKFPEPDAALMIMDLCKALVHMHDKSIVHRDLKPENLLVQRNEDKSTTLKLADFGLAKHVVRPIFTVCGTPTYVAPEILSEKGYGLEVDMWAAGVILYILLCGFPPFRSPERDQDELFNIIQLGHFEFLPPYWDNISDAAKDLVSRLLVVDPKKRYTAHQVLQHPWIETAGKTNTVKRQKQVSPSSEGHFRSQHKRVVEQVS
Sequence of Rho-associated protein kinase 1 (Homo sapiens) (Q13464 2-1354 limits assumed): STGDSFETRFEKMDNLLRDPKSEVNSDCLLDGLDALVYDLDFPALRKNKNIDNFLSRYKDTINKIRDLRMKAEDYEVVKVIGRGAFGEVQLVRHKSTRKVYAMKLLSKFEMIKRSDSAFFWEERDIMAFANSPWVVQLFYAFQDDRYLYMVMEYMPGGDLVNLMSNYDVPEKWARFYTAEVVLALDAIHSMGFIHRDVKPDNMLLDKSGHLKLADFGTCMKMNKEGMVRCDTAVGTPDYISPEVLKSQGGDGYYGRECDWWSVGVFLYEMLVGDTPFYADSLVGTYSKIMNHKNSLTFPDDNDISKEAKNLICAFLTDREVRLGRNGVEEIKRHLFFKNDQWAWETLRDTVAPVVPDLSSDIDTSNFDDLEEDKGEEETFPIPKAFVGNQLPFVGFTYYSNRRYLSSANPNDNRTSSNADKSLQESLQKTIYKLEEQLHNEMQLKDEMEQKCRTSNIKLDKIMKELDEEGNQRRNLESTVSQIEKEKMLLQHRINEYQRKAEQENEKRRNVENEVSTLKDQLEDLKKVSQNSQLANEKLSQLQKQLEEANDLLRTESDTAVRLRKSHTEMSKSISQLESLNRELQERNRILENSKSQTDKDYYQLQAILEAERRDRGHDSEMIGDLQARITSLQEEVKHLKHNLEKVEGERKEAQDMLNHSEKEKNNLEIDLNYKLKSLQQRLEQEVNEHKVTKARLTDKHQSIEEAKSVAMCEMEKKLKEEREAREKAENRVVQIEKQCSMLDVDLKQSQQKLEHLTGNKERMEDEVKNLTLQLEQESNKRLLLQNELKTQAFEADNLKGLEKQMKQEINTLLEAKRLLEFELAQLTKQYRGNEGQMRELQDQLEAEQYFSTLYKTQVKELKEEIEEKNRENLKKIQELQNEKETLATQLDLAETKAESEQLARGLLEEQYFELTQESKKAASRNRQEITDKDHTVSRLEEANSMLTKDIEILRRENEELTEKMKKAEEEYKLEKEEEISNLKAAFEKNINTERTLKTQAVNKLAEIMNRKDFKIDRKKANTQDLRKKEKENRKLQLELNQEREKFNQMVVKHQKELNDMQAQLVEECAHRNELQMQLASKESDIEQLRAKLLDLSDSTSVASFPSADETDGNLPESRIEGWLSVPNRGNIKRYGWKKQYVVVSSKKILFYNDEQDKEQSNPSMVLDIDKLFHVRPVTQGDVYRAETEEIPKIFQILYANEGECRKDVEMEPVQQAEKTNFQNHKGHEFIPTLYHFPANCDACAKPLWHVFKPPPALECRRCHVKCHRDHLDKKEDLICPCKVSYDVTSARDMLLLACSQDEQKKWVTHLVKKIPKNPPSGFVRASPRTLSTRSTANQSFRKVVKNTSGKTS
Sequence of 3-phosphoinositide-dependent protein kinase 1 (Homo sapiens) (O15530 whole entry, the tested form may be a part, canonical isoform): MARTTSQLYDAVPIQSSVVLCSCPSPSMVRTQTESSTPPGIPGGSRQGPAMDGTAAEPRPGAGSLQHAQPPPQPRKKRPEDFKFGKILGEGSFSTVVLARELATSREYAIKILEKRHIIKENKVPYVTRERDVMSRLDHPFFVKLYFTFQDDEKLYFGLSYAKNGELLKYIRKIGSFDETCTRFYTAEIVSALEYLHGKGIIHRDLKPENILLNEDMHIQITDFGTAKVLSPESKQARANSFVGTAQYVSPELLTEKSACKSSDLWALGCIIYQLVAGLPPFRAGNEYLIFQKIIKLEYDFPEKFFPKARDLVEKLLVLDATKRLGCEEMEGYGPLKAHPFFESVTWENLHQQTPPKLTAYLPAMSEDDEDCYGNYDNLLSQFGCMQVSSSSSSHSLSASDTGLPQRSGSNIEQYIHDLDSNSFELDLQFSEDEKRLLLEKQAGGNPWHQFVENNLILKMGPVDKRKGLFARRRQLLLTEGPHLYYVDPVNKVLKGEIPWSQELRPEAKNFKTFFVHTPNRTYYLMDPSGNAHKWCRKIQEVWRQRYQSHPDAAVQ
Sequence of Proto-oncogene tyrosine-protein kinase ROS (Homo sapiens) (P08922 whole entry, the tested form may be a part): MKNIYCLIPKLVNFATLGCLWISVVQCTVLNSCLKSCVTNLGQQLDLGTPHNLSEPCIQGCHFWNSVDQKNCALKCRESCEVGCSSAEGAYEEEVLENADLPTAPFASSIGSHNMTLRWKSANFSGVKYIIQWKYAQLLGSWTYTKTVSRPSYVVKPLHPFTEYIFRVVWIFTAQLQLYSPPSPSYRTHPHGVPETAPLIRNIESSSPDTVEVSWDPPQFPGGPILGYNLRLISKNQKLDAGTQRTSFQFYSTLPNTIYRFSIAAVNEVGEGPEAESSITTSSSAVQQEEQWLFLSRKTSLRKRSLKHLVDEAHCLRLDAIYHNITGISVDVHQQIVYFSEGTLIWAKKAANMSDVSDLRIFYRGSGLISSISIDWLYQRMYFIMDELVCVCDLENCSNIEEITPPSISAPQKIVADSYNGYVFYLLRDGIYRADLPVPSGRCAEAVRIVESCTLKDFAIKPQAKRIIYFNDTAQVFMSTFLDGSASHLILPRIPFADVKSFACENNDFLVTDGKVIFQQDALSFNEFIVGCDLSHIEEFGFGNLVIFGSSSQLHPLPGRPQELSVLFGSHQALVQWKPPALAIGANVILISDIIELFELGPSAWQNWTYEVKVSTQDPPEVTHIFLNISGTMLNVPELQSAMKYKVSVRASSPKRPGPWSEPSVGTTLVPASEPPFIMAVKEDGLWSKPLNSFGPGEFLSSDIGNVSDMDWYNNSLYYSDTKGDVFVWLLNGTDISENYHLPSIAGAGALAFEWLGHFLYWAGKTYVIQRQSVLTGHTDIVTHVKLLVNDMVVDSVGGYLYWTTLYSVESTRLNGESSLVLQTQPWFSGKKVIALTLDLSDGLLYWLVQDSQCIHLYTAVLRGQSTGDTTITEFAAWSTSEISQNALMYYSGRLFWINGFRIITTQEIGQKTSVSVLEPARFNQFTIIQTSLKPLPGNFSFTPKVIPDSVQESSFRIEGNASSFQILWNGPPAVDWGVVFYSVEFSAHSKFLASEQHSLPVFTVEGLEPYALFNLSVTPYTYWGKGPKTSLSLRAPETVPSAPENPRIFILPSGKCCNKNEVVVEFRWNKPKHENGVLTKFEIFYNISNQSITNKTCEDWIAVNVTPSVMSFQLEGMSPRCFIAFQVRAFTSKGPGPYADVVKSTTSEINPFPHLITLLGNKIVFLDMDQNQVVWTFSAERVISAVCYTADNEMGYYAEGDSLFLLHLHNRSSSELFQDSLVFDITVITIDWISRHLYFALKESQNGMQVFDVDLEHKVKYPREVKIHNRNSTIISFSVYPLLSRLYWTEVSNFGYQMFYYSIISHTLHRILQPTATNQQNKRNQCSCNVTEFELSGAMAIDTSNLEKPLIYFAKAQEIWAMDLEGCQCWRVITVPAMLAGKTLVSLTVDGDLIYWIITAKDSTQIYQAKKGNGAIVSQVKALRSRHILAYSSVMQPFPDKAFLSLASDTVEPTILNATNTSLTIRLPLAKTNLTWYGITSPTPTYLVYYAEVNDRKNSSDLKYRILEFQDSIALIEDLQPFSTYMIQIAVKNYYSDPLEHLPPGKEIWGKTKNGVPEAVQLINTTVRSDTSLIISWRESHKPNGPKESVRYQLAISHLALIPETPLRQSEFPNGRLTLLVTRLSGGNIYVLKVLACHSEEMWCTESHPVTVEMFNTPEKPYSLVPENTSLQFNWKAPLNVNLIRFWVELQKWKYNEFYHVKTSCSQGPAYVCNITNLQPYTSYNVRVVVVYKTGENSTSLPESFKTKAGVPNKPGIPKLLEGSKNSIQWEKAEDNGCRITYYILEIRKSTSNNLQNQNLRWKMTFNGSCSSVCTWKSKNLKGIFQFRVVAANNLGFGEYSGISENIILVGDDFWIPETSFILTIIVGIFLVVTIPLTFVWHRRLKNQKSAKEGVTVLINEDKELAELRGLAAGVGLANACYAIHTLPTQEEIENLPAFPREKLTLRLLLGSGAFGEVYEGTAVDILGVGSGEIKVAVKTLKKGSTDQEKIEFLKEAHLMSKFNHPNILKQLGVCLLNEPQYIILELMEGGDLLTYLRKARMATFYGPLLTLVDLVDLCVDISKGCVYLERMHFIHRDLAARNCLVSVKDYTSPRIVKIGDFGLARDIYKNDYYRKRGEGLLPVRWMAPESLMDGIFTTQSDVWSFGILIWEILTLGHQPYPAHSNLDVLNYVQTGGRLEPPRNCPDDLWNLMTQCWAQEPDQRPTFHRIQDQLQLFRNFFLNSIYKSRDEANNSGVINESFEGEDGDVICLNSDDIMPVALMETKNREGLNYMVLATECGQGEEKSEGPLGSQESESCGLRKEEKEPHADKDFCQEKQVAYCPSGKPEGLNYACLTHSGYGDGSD

For `COc1cc(N2CCC(N3CCN(C)CC3)CC2)ccc1Nc1ncc2c(n1)N(C)c1ccccc1C(=O)N2C`, the inhibition [1] was 50%, the inhibition [2] was 100% and the inhibition [3] was 100%. The inhibition [4] was 100%, the inhibition [5] was 95% and the inhibition [6] was 86%. For the same compound, the inhibition [7] was 100%, the inhibition [8] was 100% and the inhibition [9] was 100%. The inhibition [10] was 100%, the inhibition [11] was 100% and the inhibition [12] was 100%. For the same compound, the inhibition [13] was 77%, the inhibition [14] was 100% and the inhibition [15] was 88%. The inhibition [16] was 84%, the inhibition [17] was 93% and the inhibition [18] was 100%. The inhibition [19] was 12%, the residual activity [20] was 32% and the residual activity [21] was 95%. It also gave a residual activity [22] of 80%, a residual activity [23] of 78% and a residual activity [24] of 94%. The residual activity [25] was 90%, the residual activity [26] was 97% and the residual activity [27] was 87%.
`CCOc1cc(C(=O)N2CCC(N3CCN(C)CC3)CC2)ccc1Nc1ncc2c(n1)N(C1CCCC1)c1ccccc1C(=O)N2C` was tested, and the inhibition [28] was “inactive”.
